Screening results from PubChem BioAssay.
CHOP UPR activ = apoptotic UPR (CHOP) activation | CHO-CHOP luciferase reporter, luminescence; percent of tunicamycin response over DMSO baseline | activation, % at 10 µM | hit rate 0.34% among 330,000;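 active = at 10 µM dose, activation of 40% or more, normalized to positive control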;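 note: 100% = tunicamycin at 10 µg/mL and 0% = DMSO alone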
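System: CHO CHOP reporter cells. Amount: 500 cells per well. Buffer or medium: F12 medium, 10% FBS. Compound dosing: one dose, 10 µM in 0.5% DMSO. Incubation: 6 h compound exposure at 37 °C after overnight seeding. Technique: Steady-Glo luciferase luminescence. Benchmarks: tunicamycin and DMSO controls.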
CHOP inhibitor = blocks CHOP induction under ER stress | inhibition, % at 10 µM | AID 2732 | CHO-K1 CHOP-promoter luciferase, tunicamycin-induced, 15-18 h | hit rate 3.8% among 220,000;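 active = compounds that reduced the stress-induced luciferase reporter signal by more than about 70% of percent inhibition, limit read from the data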;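 note: 0% = tunicamycin plus vehicle and 100% = wells without tunicamycin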
TbMetRS inhib = blocks T. brucei methionyl-tRNA synthetase activity; purified T. brucei MetRS, ATP depletion, Kinase-Glo luminescence; inhibition, % at 11.9 µM; hit rate 0.4% among 360,000;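 active = inhibition above a per-plate cutoff of the control wells' mean inhibition plus 3 SD, cut at about 5.5% in these data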;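 note: 0% = DMSO wells median and 100% = median of wells with control inhibitor compound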
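System: purified T. brucei MetRS enzyme / Detection: Kinase-Glo luciferase luminescence reporting remaining unconsumed ATP / Medium: HEPES buffer with MgCl2, KCl, DTT, spermine, BSA, pyrophosphatase / Replication: singlicate, one well per compound / Evaluation: percent inhibition relative to median high and low control wells / Schedule: 2 h aminoacylation at 25 °C after 15 min preincubation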
V-ATPase pH = yeast V-ATPase proton transport regulation by pHLuorin. S. cerevisiae, pHLuorin cytosolic pH fluorescence. response, % at 10 µM. hit rate 0.37% among 350,000. AID 504577; in the data active = response mostly above about 7.3%, no sharp cut-off; inactive = mostly below about 5.4%; note: actives read high
XBP1 UPR activ = activators of adaptive arm of unfolded protein response (XBP1). CHO-XBP1 luciferase reporter, IRE1-XBP1 UPR activation, luminescence; percent of tunicamycin response, DMSO as zero. activation, % at 20 µM. hit rate 0.33% among 330,000. AID 463104;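 active = versus positive control, 20 µM dose yields 30% or more activation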;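 note: 100% = tunicamycin at 10 µg/mL and 0% = DMSO only wells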
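assay system = CHO-XBP1 luciferase reporter cells | amount = 1000 cells/well | buffer or medium = F12 plus 10% FBS | compound dosing = single point, 20 µM final compound, 1% DMSO | incubation = 16-18 h cell attachment at 37 °C, then 6 h compound exposure | detection = Steady-Glo luminescence read | controls = tunicamycin 10 µg/mL and vehicle-only wells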
V-ATPase pH SP = modulates yeast V-ATPase proton transport; shares compounds with V-ATPase pH; S. cerevisiae pHLuorin cytosolic pH; response, % at 10 µM; hit rate 2% among 980; AID 602197; in the data active = response above about 24%;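 note: plate controls were vehicle wells for no effect and positive control wells for full effect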
* hit, by the source's call. Many of the other results were omitted from the sample, so hits are more common in it than they were.

`N#Cc1cccc(C2CC(OCCF)=CC(=O)O2)c1` (stereo not drawn) gave TbMetRS inhib 0.
Cc1ccc(-n2c(C)nc3ccsc3c2=O)cc1 was read as CHOP UPR activ -1, TbMetRS inhib 1, V-ATPase pH -2 and XBP1 UPR activ -2.
For O=c1c2c(-c3ccccc3)csc2ncn1/N=C/c1cccc([N+](=O)[O-])c1O the results were CHOP UPR activ 0, CHOP inhibitor 7, TbMetRS inhib -1, V-ATPase pH 82*, XBP1 UPR activ 3 and V-ATPase pH SP 4.
`Cc1ccc(C(=O)Nc2ncc(C)s2)o1` gave CHOP UPR activ 1, CHOP inhibitor 3, TbMetRS inhib -2, V-ATPase pH 8.8*, XBP1 UPR activ -2 and V-ATPase pH SP 0.
Screening O=[N+]([O-])c1cccc(N/N=C/c2ccc(N3CCOCC3)cc2)c1 returned CHOP UPR activ 2, TbMetRS inhib 0, V-ATPase pH 1 and XBP1 UPR activ 6.
For CCCS(=O)(=O)NC(=O)C1(C)CCCN(C(=O)c2ccccc2OC(F)(F)F)C1 (stereo not drawn) the results were TbMetRS inhib 0.
Screening COC(=O)c1cn(NC(=O)Cc2ccccc2Br)c(=O)c2ccccc12 returned CHOP UPR activ -1, CHOP inhibitor 8, TbMetRS inhib 0, V-ATPase pH 9.1*, XBP1 UPR activ -3 and V-ATPase pH SP -3.
For O=C(CN1C(=O)NC2(CCCC2)C1=O)NCCc1ccc(F)cc1 the results were CHOP UPR activ -1, TbMetRS inhib 0, V-ATPase pH 11*, XBP1 UPR activ -1 and V-ATPase pH SP 1.
For CC(=O)N/C(=C\c1ccccc1)C(=O)N1CCOCC1 the results were CHOP UPR activ 0, CHOP inhibitor -4, TbMetRS inhib -1, V-ATPase pH 10*, XBP1 UPR activ 0 and V-ATPase pH SP 2.
`COc1cc(OC)cc(-c2c(-c3cccs3)c3cc(-c4ccc(CN5CCOCC5)cc4)ccc3n2C)c1` gave CHOP UPR activ 2, TbMetRS inhib 0, V-ATPase pH 7.8*, XBP1 UPR activ -1 and V-ATPase pH SP -70.
For CC(C)OP(=O)(OC(C)C)C(NC(=O)c1cccc([N+](=O)[O-])c1)C(N)=O (stereo not drawn) the results were CHOP UPR activ 1, CHOP inhibitor 10, TbMetRS inhib 0, V-ATPase pH 9, XBP1 UPR activ -1 and V-ATPase pH SP 3.
Screening O=C(CCSC1=NCCCN1)c1ccc(F)cc1 returned TbMetRS inhib 0, V-ATPase pH 25 and V-ATPase pH SP 45*.
Screening C/C(CC(C)C)=N/Nc1ccc([N+](=O)[O-])cc1[N+](=O)[O-] returned CHOP UPR activ -1, CHOP inhibitor 56, TbMetRS inhib 0, V-ATPase pH 1 and XBP1 UPR activ 4.
`Cc1ccc(S(=O)(=O)C=CS(=O)(=O)c2ccc(C)cc2)cc1` gave TbMetRS inhib 0, V-ATPase pH 20* and V-ATPase pH SP 115*.
Screening COC(=O)c1ccccc1NC(=O)CN1CCCCC1 returned CHOP UPR activ -3, CHOP inhibitor 22, TbMetRS inhib -1, V-ATPase pH 12*, XBP1 UPR activ -2 and V-ATPase pH SP 1.
For COc1ccc(C(=O)COC(=O)c2sccc2C)cc1OC the results were CHOP UPR activ 7, TbMetRS inhib 0, V-ATPase pH -2 and XBP1 UPR activ 6.
COc1ccccc1C/C(N)=N/OC(=O)c1ccc2c(c1)OCO2 was read as CHOP UPR activ 1, CHOP inhibitor 29, TbMetRS inhib 0, V-ATPase pH 8.5*, XBP1 UPR activ -2 and V-ATPase pH SP 3.
`Cc1ccccc1Cn1c(C(=O)OC(C)C)cc2c1ccn2C` gave CHOP UPR activ 3, CHOP inhibitor 51, TbMetRS inhib 1, V-ATPase pH 3 and XBP1 UPR activ 0.
O=C(O)CCN1C(=O)C2C3CC(C2C1=O)C1C(c2ccccc2)c2sc(=O)n(-c4ccccc4)c2SC31 (stereo not drawn) was read as CHOP UPR activ 0, CHOP inhibitor 10, TbMetRS inhib 1, V-ATPase pH 9.2*, XBP1 UPR activ 0 and V-ATPase pH SP 3.
Screening COc1ccc([C@H]2C[C@@H](O)[C@H](n3cc(-c4ccc(F)cc4)nn3)CN2C(=O)C2CCCCC2)cc1 returned TbMetRS inhib -2, V-ATPase pH 7.0* and V-ATPase pH SP 1.
`COc1ccc(Cn2c(=S)[nH]c3ccsc3c2=O)cc1` gave CHOP UPR activ 2, CHOP inhibitor 33, TbMetRS inhib 1, V-ATPase pH -1 and XBP1 UPR activ 2.
For Cc1nc2ccc3nc(NC(=O)c4ccc5c(c4)OCCO5)sc3c2s1 the results were CHOP UPR activ 4, CHOP inhibitor -51, TbMetRS inhib 1, V-ATPase pH 2 and XBP1 UPR activ -4.
CN(C)c1ccc(NC(=O)COC(=O)Cn2nnc3ccccc32)cc1 was read as CHOP UPR activ 1, CHOP inhibitor 6, TbMetRS inhib -1, V-ATPase pH 2 and XBP1 UPR activ -2.
For O=C(NC1CCCCC1)c1c(O)nc2sccn2c1=O the results were CHOP UPR activ 3, TbMetRS inhib 0, V-ATPase pH 12*, XBP1 UPR activ 0 and V-ATPase pH SP 28*.
CC(=O)Nc1nc(N2C(=O)c3ccccc3C2=O)n(-c2ccccc2)n1 was read as CHOP UPR activ -1, CHOP inhibitor -32, TbMetRS inhib -2, V-ATPase pH 7.0*, XBP1 UPR activ -4 and V-ATPase pH SP -1.
For O=C(CCCN1C(=O)/C(=C/c2ccccc2)SC1=S)Nc1cccc(O)c1 the results were CHOP UPR activ 0, CHOP inhibitor 67, TbMetRS inhib 0, V-ATPase pH -3 and XBP1 UPR activ -2.
C=CCNC(=O)c1nn2cccnc2c1Cl was read as CHOP UPR activ -1, CHOP inhibitor 5, TbMetRS inhib -1, V-ATPase pH 11*, XBP1 UPR activ 5 and V-ATPase pH SP -1.
Screening O=[N+]([O-])c1ccc(S(=O)(=O)Nc2ccccn2)cc1 returned CHOP UPR activ -1, TbMetRS inhib 1, V-ATPase pH -1 and XBP1 UPR activ -3.
`CCOc1ccc(NC(=O)CN(C)S(=O)(=O)c2ccc3c(c2)CCC(=O)N3)cc1` gave CHOP UPR activ -1, CHOP inhibitor 9, TbMetRS inhib 0, V-ATPase pH 2 and XBP1 UPR activ -3.
